# Compound activity as filed in PubChem.
# The list is not random: actives were taken first. Their share in the collection is about 6.4%.
# HUVEC prolif 384 – inhibitors of HUVEC proliferation, primary screen, cell-based, 384-well; AID 648, 2007; 86,000 tested, 1.1% active; viability, % at 10 µM (by protocol); CellTiter-Glo luminescence, 72 h; stronger effect = lower value;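 active = viability at or below 30%; inactive = viability above 30%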;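 also: 100% = median luminescence of DMSO-only cell control wells on each plate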
# Fibroblast inh – antiproliferative effect on LL 47 fibroblasts – human, LL 47 cells, CellTiter-Glo luminescence, primary screen; LL 47 human lung fibroblast viability, ATP luminescence; stronger effect = lower value; viability, % at 10 µM; 85,000 tested, 1.1% active; AID 719, 2007;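 active = viability at or below 50% in the single dose screen; inactive = viability above 50%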;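 also: compound exposure lasted 72 h before the ATP readout; 100% = median luminescence of untreated cell-only wells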
#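 Material: Human LL 47 lung fibroblast cells | Input: 1,150 cells/well | Buffer or medium: IMEM plus 15% FBS | Compound dosing: 0.1% DMSO in all compound wells | Times: Overnight cell rest, 72 h compound treatment at 37 °C | Signal: CellTiter-Glo luminescence measuring cellular ATP | Measure: % viability versus median cells-only luminescence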
# Jurkat viability – cytotoxicity toward Jurkat T cells, primary screen, cytotoxicity control, cell-based, Jurkat E6.1, 60K MLSMR library; Jurkat E6.1 viability, ATP luminescence, 48 h; inhibition, % at 4 µM; 56,000 tested, 1.2% active; AID 463, 2006;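 active = inhibition above the mean inhibition of all tested compounds plus 3 SD, cut at about 28% in these data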
# H69AR inhibit – proliferation blockers of H69AR lung cancer cells, primary screen, cell-based, human, 86K library | H69AR lung tumor viability, ATP luminescence, 72 h; stronger effect = lower value | viability, % at 10 µM | 85,000 tested, 6% active;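 active = viability at or below 40%; inactive = viability above 40%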;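 also: multidrug resistant small cell line overexpressing MRP-1 efflux transporter; 100% = mean luminescence of untreated control wells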
# The depositor's hits bear a star; · = no result given.
SMILES,HUVEC prolif 384,Fibroblast inh,Jurkat viability,H69AR inhibit
COc1ccc(CCn2c(-c3ccco3)nc3ccccc3c2=O)cc1OC,67.8,105.1,8.7,38.6*
O=C1CC(N2CCN(c3nc4ccccc4s3)CC2)C(=O)N1c1ccc(F)cc1 (configuration not stated),92.0,106.8,-4.3,118.1
COc1ccc(-c2coc3c(CN4CCCCC4)c(O)c(CN4CCCCC4)c(O)c3c2=O)cc1,84.9,85.4,3.4,7.2*
COc1ccc(C(=O)Nc2nnc(-c3ccco3)s2)cc1,55.0,96.5,·,8.2*
CS(=O)(=O)N(CC(=O)N1CCCCCC1)c1ccc2c(c1)OCCO2,100.5,104.4,-2.7,99.3
CCC(Sc1nc2sc(C(=O)OC)c(C)c2c(=O)n1N)C(=O)N(CC)CC (configuration not stated),87.0,96.4,·,18.8*
COc1cccc(CNC(=O)CSCc2cnn(-c3ccccc3)c2-n2cccc2)c1,101.7,102.9,·,78.5
Cc1cc(C)c(NC(=O)COc2ccccc2C(=O)Nc2ccc3c(c2)oc2ccccc23)c(C)c1,81.7,47.0*,·,26.0*
COc1ccccc1C(=O)Nc1nc(-c2ccc(S(=O)(=O)N3CCOCC3)cc2)cs1,48.7,22.7*,·,44.9
O=C(Cn1c(-c2cncs2)nc2ccccc21)NCCc1ccccc1,100.6,98.7,2.6,17.8*
O=C(CCN1Cc2ccccc2C1)c1ccc2c(c1)OCCO2,97.7,79.1,-1.7,1.0*
CN1CCN(c2ncnc3c2sc2nc(N4CCOCC4)c4c(c23)CCC4)CC1,86.3,99.6,·,96.6
Cc1ccccc1CS(=O)(=O)CCC(=O)NCc1ccccn1,88.8,105.5,4.9,93.8
O=c1[nH]c2cc3c(cc2cc1C(c1nnnn1C1CCCC1)N1CCSCC1)OCCO3 (configuration not stated),65.4,80.5,-6.8,6.4*
O=C(CN1C2=NCCN2c2ccccc21)C12CC3CC(CC(C3)C1)C2,51.9,96.0,12.3,34.6*
CCN(CC)c1ccc2cc(-c3nnc(-c4ccc(Br)cc4)o3)c(=O)oc2c1,76.2,93.5,·,100.8
Cc1ccc(-n2ncc3c(=O)[nH]c(SCC(=O)N4CCN(c5ccccc5)CC4)nc32)cc1,98.3,98.2,3.1,58.9
COC(=O)c1sccc1NS(=O)(=O)c1ccc(OC)cc1,69.5,84.3,10.4,15.3*
CNC(=S)N/N=C1\C(=O)c2cccc3cccc1c23,39.1,46.0*,·,13.4*
COc1ccc(Br)cc1C(=O)Nc1cccc(-c2nnc(-c3ccco3)o2)c1,47.4,113.9,-5.4,8.6*
O=C(CCS(=O)(=O)c1ccccc1)Nc1nc2c(s1)COc1ccccc1-2,57.9,49.8*,-6.4,2.0*
COc1cccc(-c2nc(CS(=O)(=O)CC(=O)Nc3c(C)cccc3C)c(C)o2)c1,78.9,92.3,-7.2,14.2*
O=C(Nc1ccc(N2CCOCC2)c(Cl)c1)c1ccc(Br)o1,80.8,107.1,-1.4,20.0*
Cc1noc(C)c1CSc1nc2sc3c(c2c(=O)n1C)CCCC3,52.0,86.5,·,73.4
CCCSc1nc(C)c2cc(C)cc(C)c2n1,103.7,79.7,·,94.9
SMILES,HUVEC prolif 384,Fibroblast inh,Jurkat viability,H69AR inhibit
O=C(CSc1nc2ccccc2s1)CSc1nc2ccccc2s1,101.4,94.2,·,71.0
COc1cccc(-n2c(SCC(=O)Nc3cc(C)on3)nc3c([nH]c4ccccc43)c2=O)c1,78.5,78.1,5.0,92.3
COC(=O)CC1SC(=O)NC1=Nc1cccc(C)c1 (configuration not stated),94.3,102.6,·,73.0
O=c1oc2ccccc2c(Nc2ccc3ccccc3c2)c1[N+](=O)[O-],58.8,90.5,·,18.9*
COc1cc(C(=O)N2CCN(c3ccc([N+](=O)[O-])cc3)CC2)ccc1OCc1c(C)noc1C,110.2,98.7,·,38.3*
O=C(C(c1ccccc1)c1ccccc1)N1CCN(Cc2ccc(Br)cc2)CC1,88.0,77.7,·,36.1*
Cc1cc(C)c2cc(C(c3nnnn3C3CCCC3)N3CCOCC3)c(=O)[nH]c2c1 (configuration not stated),99.4,97.4,2.4,35.5*
O=C(CN1CCN(Cc2ccccc2)CC1)c1ccccc1,104.2,96.4,·,86.8
COc1ccc(OC)c(NC(=O)CSc2nnc(CNC(=O)COc3ccc(Cl)cc3)o2)c1,101.9,107.7,0.9,108.6
COc1ccc(Nc2nc(N3CCCC3)c3ccccc3n2)cc1,7.7*,19.9*,19.2,35.9*
Cc1ccc(C(=O)n2nnc3ccccc32)cc1,96.5,99.0,·,92.1
CN=C1c2cc3cc(OC)ccc3n2CCN1Cc1ccccc1,57.9,45.9*,·,19.2*
Cc1ccc(S(=O)(=O)Nc2c(C)n(C)n(-c3ccccc3)c2=O)cc1C(=O)NCc1ccccn1,96.8,97.9,-2.0,94.9
O=C(NCC1CCN(c2ccc(S(=O)(=O)N3CCOCC3)cc2)CC1)c1cccc(Cl)c1,81.2,96.3,·,48.7
CC1CN(S(=O)(=O)c2ccc(C(=O)Nc3nnc(-c4ccc5c(c4)CCCC5)o3)cc2)CC(C)O1 (configuration not stated),7.0*,38.8*,-6.4,16.8*
CC(=O)c1cc2c(cc1NS(=O)(=O)c1ccc(C)cc1)OCCO2,60.1,80.6,75.9*,18.5*
O=C1c2ccccc2-c2ncnc3cccc1c23,54.5,109.0,-6.4,62.3
C=CCn1c(CNC(=O)c2ccco2)nnc1SCC(=O)N1c2ccccc2Sc2ccccc21,97.0,95.2,·,34.0*
CCN(C(=O)COC(=O)c1cnc(C)cn1)C1CCCCC1,86.4,102.1,1.4,98.5
OCCN1CCN(c2ncnc3c2sc2nc(N4CCOCC4)c4c(c23)CCC4)CC1,79.9,87.2,·,98.4
COc1ccc(-c2nnc3n2N=C(c2ccccc2)CS3)cc1OC,31.9,14.8*,-4.3,53.5
CCN1C(=O)C(C(=O)Nc2ccc(OC)cc2)C2CC1(C)Oc1ccccc12 (configuration not stated),105.0,89.7,-5.3,88.6
CC(C)c1nnc(NC(=O)CCS(=O)(=O)c2nc(-c3cccs3)cc(C(F)(F)F)n2)s1,16.2*,84.8,23.4,1.1*
COc1nc(OC)nc(N2CCC(C(=O)NCC3CCCCC3)CC2)n1,104.9,97.5,7.2,30.8*
CC(=O)OC(C(=O)Nc1ccccc1C)C(OC(C)=O)C(OC(C)=O)C(OC(C)=O)C(=O)Nc1ccccc1C (configuration not stated),95.6,101.4,·,91.9
O=C(CCCn1c(=O)c2ccccc2n(Cc2ccccc2)c1=O)NCc1ccco1,73.0,102.6,17.2,87.8
CC(=O)Cc1nsc(NC(=O)c2ccc(-c3ccc(Cl)cc3Cl)o2)n1,69.8,98.6,·,42.8
N#Cc1c(NCCN)nc(-c2ccccc2)c2c1CCCC2,88.8,66.5,·,6.0*
CC1Cc2ccccc2N1C(=O)COC(=O)Cn1nnc(-c2ccccc2)n1 (configuration not stated),97.7,100.6,3.6,21.6*
